From ChEMBL document CHEMBL3856289, “Discovery of ONO-7300243 from a Novel Class of Lysophosphatidic Acid Receptor 1 Antagonists: From Hit to Lead” (ACS Med Chem Lett, 2016) come the findings set out here.

Converted amounts (≈) assume the structure as drawn. The source made the active and inactive calls. No cut-off for these calls is given here.

For orientation: IC50 means the concentration that gives 50% inhibition. As usually defined, the inhibition in vivo is the change of the read-out against control, counted positive when it falls. A high value points to a strong effect. A word on the solubility: it is how much of the substance goes into solution per volume. Read a low solubility as a poorly soluble substance. Broadly, the half-life is how long it takes for the measured level to halve. Low values mean fast loss, high ones slow loss. By Papp is commonly meant the rate of passage across a membrane or cell layer, normalised by area and donor concentration. One may read the inhibition as the share of the control response that was lost under treatment. Usually clearance stands for the volume of plasma or blood freed of the substance per unit of time. Higher therefore signals a high capacity for elimination.

Series [1] addresses T1, Lysophosphatidic acid receptor 1 (Homo sapiens, UniProt Q92633). Kind of series: Antagonist activity at human LPA1 receptor expressed in CHO cells assessed as reduction in LPA-induced intracellular Ca2+ concentration pretreated with compound followed by LPA addition by fluorescence assay. The series is classed as functional, cell-based. In a few lines: (§1)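 IC50s came from nonlinear regression of 5-point concentration–response curves, reported with 95% confidence intervals.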

In series [2] the target is Lysophosphatidic acid receptor 2 (Homo sapiens, UniProt Q9HBW0). Kind of series: Inhibition of LPA2 (unknown origin). An outline of the steps: as §1
Series [3] concerns the target T2, Lysophosphatidic acid receptor 3 (Homo sapiens, UniProt Q9UBY5).
T2 sequence (Q9UBY5 whole entry): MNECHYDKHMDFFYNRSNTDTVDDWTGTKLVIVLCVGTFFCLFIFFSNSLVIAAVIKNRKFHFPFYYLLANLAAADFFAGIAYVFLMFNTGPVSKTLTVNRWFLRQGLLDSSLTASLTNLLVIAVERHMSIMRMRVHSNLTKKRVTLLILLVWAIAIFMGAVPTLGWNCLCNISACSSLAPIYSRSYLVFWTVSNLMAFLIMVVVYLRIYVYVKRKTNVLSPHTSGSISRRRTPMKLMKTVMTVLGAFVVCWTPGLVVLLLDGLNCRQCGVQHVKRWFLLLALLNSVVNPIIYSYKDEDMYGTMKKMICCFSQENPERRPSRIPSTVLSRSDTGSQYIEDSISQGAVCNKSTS
In words: Inhibition of LPA3 (unknown origin). In a few lines: as §1

The test system of series [4] is Rattus norvegicus. In words: Inhibition of LPA-induced increase of intraurethral pressure in anesthetized rat at 10 mg/kg, id administered at 0 mins followed by LPA challenge at 0, 5, 15, 30 and 60 mins. The following applies: Urethra. The series is classed as functional. In a few lines: (§2)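 Anesthetized rats received compound in 0.5% methylcellulose intraduodenally at 0 min. LPA (300 μg/kg) was given i.v. before dosing and at 5, 15, 30 and 60 min. The read-out is the maximal inhibition rate of the LPA-evoked intraurethral pressure rise.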

A short description of series [5]: Solubility of the compound in buffer at pH 6.8. The series is classed as physicochemical.
Series [6] is described as follows: Half life in human liver microsomes at 0.5 mg/ml. The series is classed as ADME. An outline of the steps: (§3)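 Liver microsomes were used at 0.5 mg/mL with NADPH. Half-life is reported in min.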
A general note: Liver microsomes are a subcellular fraction often used to study metabolism.

Series [7] is described as follows: Half life in rat liver microsomes at 0.5 mg/ml. The series is classed as ADME. In a few lines:
as §3

Series [8] relates to Rattus norvegicus. Kind of series: Inhibition of LPA-induced increase of intraurethral pressure in anesthetized rat at 3 mg/kg, id administered at 0 mins followed by LPA challenge at 0, 5, 15, 30 and 60 mins. The series is classed as functional. The following applies: Urethra. In a few lines:
as §2

The nature of series [9]: Apparent permeability in human Caco2 cells. The following applies: Caco-2. The series is classed as ADME, cell-based. (In general: Passage across Caco-2 layers is used to estimate intestinal permeability.)
The subject of series [10] is Rattus norvegicus. Kind of series: Inhibition of LPA-induced increase of intraurethral pressure in po dosed rat administered 60 mins prior to LPA addition. In kind it is functional. The following applies: Urethra. An outline of the steps: (§4)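 Conscious rats were dosed orally. After 60 min, LPA (300 μg/kg) was injected i.v. and intraurethral pressure was recorded under short-term anesthesia. ID50 was taken from the dose–response.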

Series [11] deals with Rattus norvegicus. Kind of series: Inhibition of LPA-induced increase of intraurethral pressure in rat at 10 mg/kg, po administered 60 mins prior to LPA addition. In kind it is functional, organism-based. The following applies: Urethra. In a few lines:
as §4

Series [12] concerns Rattus norvegicus. Kind of series: Inhibition of LPA-induced increase of intraurethral pressure in rat at 30 mg/kg, po administered 60 mins prior to LPA addition. The series is classed as functional, organism-based. Conditions: Urethra. In a few lines: as §4
The test system of series [13] is Rattus norvegicus. In words: In vivo antagonist activity at LPA1 receptor in conscious rat assessed as decrease in intraurethral pressure at 30 mg/kg, po. The series is classed as functional, organism-based. An outline of the steps: (§5)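 Conscious rats were dosed orally at 0 min with no LPA stimulation. Intraurethral pressure and mean blood pressure were recorded continuously for 60 min and averaged over 10-min intervals. Comparison was against vehicle.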

In series [14] the test system is Rattus norvegicus. In words: Toxicity in conscious rat assessed as reduction in mean blood pressure at 30 mg/kg, po. The series is classed as organism-based. The following applies: in vivo. An outline of the steps: as §5
In series [15] the test system is Rattus norvegicus. Kind of series: Reduction in intraurethral pressure in conscious rat at 1 mg/kg, po measured after 60 mins. In kind it is functional, organism-based. Conditions: 30 mg/kg, in the assay text read “30 mg/kg” for “1 mg/kg”. In a few lines:
as §5

Series [16] in a line: Total clearance in rat at 3 mg/kg, iv. In kind it is ADME, organism-based. Conditions: in vivo.
The nature of series [17]: Half life in rat at 3 mg/kg, iv. Conditions: in vivo. In kind it is ADME, organism-based.
Series [18] concerns Rattus norvegicus. Kind of series: Toxicity in conscious rat assessed as reduction in mean blood pressure at 1 mg/kg, po measured after 60 mins. The series is classed as organism-based. Conditions: in vivo, 1 h. In a few lines: as §5
For series [19], the target named is T1, Lysophosphatidic acid receptor 1. Kind of series: Antagonist activity at human LPA1 receptor expressed in CHO cells assessed as reduction in LPA-induced intracellular Ca2+ concentration at 1 uM pretreated with compound followed by LPA addition by fluorescence assay. In kind it is functional, cell-based.

T1 sequence (Q92633 whole entry): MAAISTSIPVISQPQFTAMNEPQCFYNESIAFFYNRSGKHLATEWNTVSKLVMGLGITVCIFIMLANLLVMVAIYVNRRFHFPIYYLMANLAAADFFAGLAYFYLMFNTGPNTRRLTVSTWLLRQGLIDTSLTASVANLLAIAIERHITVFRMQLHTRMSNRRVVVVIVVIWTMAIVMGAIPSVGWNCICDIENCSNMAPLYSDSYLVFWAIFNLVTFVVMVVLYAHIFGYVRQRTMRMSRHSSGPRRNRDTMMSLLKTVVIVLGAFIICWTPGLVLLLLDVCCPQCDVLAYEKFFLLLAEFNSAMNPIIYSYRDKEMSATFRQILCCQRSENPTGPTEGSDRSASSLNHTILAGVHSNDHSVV
Lysophosphatidic acid receptor 2, sequence (Q9HBW0 whole entry): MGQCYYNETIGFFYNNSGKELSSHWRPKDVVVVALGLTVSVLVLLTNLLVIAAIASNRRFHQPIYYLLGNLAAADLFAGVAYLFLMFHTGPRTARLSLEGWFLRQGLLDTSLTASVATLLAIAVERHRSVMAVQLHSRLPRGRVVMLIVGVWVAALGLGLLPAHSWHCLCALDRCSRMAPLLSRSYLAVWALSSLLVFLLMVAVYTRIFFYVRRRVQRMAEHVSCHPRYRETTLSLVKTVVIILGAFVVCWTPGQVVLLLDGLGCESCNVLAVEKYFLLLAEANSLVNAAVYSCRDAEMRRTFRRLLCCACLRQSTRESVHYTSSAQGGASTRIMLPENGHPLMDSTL

Consider `COc1cc(C(=O)N(CCCc2ccccc2)Cc2ccc(-c3ccccc3C(=O)O)cc2)cc(OC)c1OC`, for which the half-maximal inhibitory concentration (IC50) in series [1] stood at 390 nM.

As to `COc1cc(C(=O)N(CCCc2ccccc2)Cc2ccc(Oc3cc(C)ccc3C(=O)O)cc2)cc(OC)c1C`, in [1], the IC50 is 15 nM.

Regarding `COc1cc(C(=O)N(C/C=C/c2ccccc2)Cc2ccc(CC(=O)O)cc2)cc(OC)c1C`, the IC50 in [1] is greater than 1000 nM.

For the compound `COc1cc(OC)cc(C(=O)N(CCCc2ccccc2)Cc2ccc(-c3ccccc3CCC(=O)O)cc2)c1`, the IC50 in [1] is 230 nM.

As for `COc1cc(C(=O)N(CCCCc2ccccc2)Cc2ccc(OCC(=O)O)cc2)cc(OC)c1C`, the IC50 in series [1] stood at 6600 nM.

In the case of `COc1cc(C(=O)N(CCc2ccccc2)Cc2ccc(OCC(=O)O)cc2)cc(OC)c1C`, the IC50 in series [1] is greater than 10000 nM.

For `COc1cc(C(=O)N(CCCc2ccc(F)cc2)Cc2ccc(CC(=O)O)cc2)cc(OC)c1C`, the IC50 in series [1] is greater than 1000 nM.

In the case of `COc1cc(OC)cc(C(=O)N(CCCc2ccccc2)Cc2ccc(Oc3ccccc3C(=O)O)cc2)c1`, the IC50 in [1] worked out at 89 nM.

On to `COc1cc(C(=O)N(CCCc2ccccc2)Cc2ccc(Oc3ccccc3C(=O)O)cc2)cc(OC)c1OC`, for which, in series [1], the IC50 was found to be 130 nM.

Regarding `COc1cc(C(=O)N(CCCc2ccccc2)Cc2ccc(Oc3ccc(Cl)cc3C(=O)O)cc2)cc(OC)c1C`, the IC50 in series [1] is 3.5 nM; in series [2], 0.79 µM; in [3], greater than 10 µM. Besides, the inhibition in vivo at 10 mg/kg with Rattus norvegicus [4] was 53%. Besides, in [5], the solubility was found to be 69 µM (≈ 39.6 µg/mL). Moreover, the half-life in series [6] and in series [7] was less than 15 min in each case.

Turning to `COc1cc(C(=O)N(CCCc2ccccc2)Cc2ccc(Oc3cccc(C)c3C(=O)O)cc2)cc(OC)c1C`, in series [1], the IC50 was 100 nM.

`COc1cc(C(=O)N(CCCc2ccccc2)Cc2ccc(C(=O)O)cc2)cc(OC)c1C`: the IC50 in [1] is greater than 1000 nM.

For `COc1cc(C(=O)N(CCCc2ccccc2)Cc2ccc(Oc3ccc(C)cc3C(=O)O)cc2)cc(OC)c1C`, the IC50 in [1] stood at 42 nM.

For `COc1cc(OC)cc(C(=O)N(CCCc2ccccc2)Cc2ccc(-c3ccccc3CC(=O)O)cc2)c1`, the IC50 in series [1] turned out to be 210 nM.

In the case of `COc1ccc(C(=O)N(CCCc2ccccc2)Cc2ccc(-c3ccccc3C(=O)O)cc2)cc1OC`, the IC50 in series [1] was 3700 nM.

`COc1cc(C(=O)N(CCCOc2cccc(C(=O)O)c2)CCCc2ccccc2)cc(OC)c1C`: in [1], the IC50 was 680 nM.

In the case of `COc1ccc(C(=O)N(CCCc2ccccc2)Cc2ccc(-c3ccccc3C(=O)O)cc2)cc1`, the IC50 in series [1] was found to be 4400 nM.

On to `Cc1cccc(C(=O)N(CCCc2ccccc2)Cc2ccc(-c3ccccc3C(=O)O)cc2)c1`, for which the IC50 in [1] came out at 1700 nM.

In the case of `COc1cccc(C(=O)N(CCCc2ccccc2)Cc2ccc(-c3ccccc3C(=O)O)cc2)c1`, the IC50 in [1] was 1300 nM.

On to `COc1cc(C(=O)N(CCCc2ccccc2F)Cc2ccc(CC(=O)O)cc2)cc(OC)c1C`, for which, in series [1], the IC50 was 220 nM.

As for `COc1cc(C(=O)N(CCCc2ccccc2)Cc2ccc(CC(=O)O)cc2)cc(OC)c1C`, the IC50 in series [1] is 160 nM; in series [2], 8.6 µM; in series [3], greater than 10 µM. For the same compound, 3 mg/kg produced 62% inhibition in vivo with Rattus norvegicus [8]. Further, at 10 mg/kg the inhibition in vivo with Rattus norvegicus [4] was 88%. The compound further yielded a solubility in [5] of 73 µM (≈ 33.7 µg/mL). The Papp in series [9] was determined as 15.9 ×10⁻⁶ cm/s. Also, the half-life is 28 min in series [6], 29 min in [7] and 18 min in series [17]. In addition, in the series with Rattus norvegicus [10], the inhibition result was “Dose-dependent effect”. Moreover, in the series on Rattus norvegicus [10] (read-out: ID50 (the source's name)), the ED50 turned out to be 11.6 mg/kg. The inhibition result in the series with Rattus norvegicus [11], with Rattus norvegicus [12] and with Rattus norvegicus [13] was “Active” each time. Moreover, the Activity entry with Rattus norvegicus [14] is listed as “Non-Toxic”. Further, the result with Rattus norvegicus [15] was Active. The clearance in [16] came to 15.9 mL/min/kg.

For `COc1cc(C(=O)N(CCCc2ccccc2)Cc2ccc(Oc3cc(Cl)ccc3C(=O)O)cc2)cc(OC)c1C`, the IC50 in [1] was found to be 5.9 nM.

For `COc1cc(C(=O)N(CCCc2cccc(F)c2)Cc2ccc(CC(=O)O)cc2)cc(OC)c1C`, in series [1], the IC50 turned out to be 190 nM.

For `COc1cc(C(=O)N(CCCc2ccccc2)Cc2ccc(Oc3c(C)cccc3C(=O)O)cc2)cc(OC)c1C`, the IC50 in [1] came to 140 nM.

As to `O=C(O)c1ccccc1-c1ccc(CN(CCCc2ccccc2)C(=O)c2ccccc2)cc1`, the IC50 in [1] came to 12100 nM.

Regarding `CCOc1ccccc1OCCN[C@H](C)Cc1ccc(OC)c(S(N)(=O)=O)c1` [TAMSULOSIN], the result in the series with Rattus norvegicus [15] was Active. Moreover, the Activity result in the series with Rattus norvegicus [18] is “Toxic”.

In the case of `COc1cc(OC)cc(C(=O)N(CCCc2ccccc2)Cc2ccc(Oc3ccc(C(=O)O)cc3)cc2)c1`, in series [19], the inhibition came out at 44%.

With `COc1cc(OC)cc(C(=O)N(CCCc2ccccc2)Cc2ccc(Oc3cccc(C(=O)O)c3)cc2)c1`, the IC50 in series [1] stood at 140 nM.

In the case of `COc1ccccc1C(=O)N(CCCc1ccccc1)Cc1ccc(-c2ccccc2C(=O)O)cc1`, the IC50 in series [1] worked out at 3300 nM.

As to `COc1cc(C(=O)N(CCCc2ccccc2)Cc2ccc(Oc3ccccc3C(=O)O)cc2)cc(OC)c1C`, the IC50 in series [1] amounted to 71 nM.

`Cc1cc(C)cc(C(=O)N(CCCc2ccccc2)Cc2ccc(-c3ccccc3C(=O)O)cc2)c1`: the IC50 in [1] was 260 nM.

Take `COc1cc(C(=O)N(CCCc2ccccc2)Cc2ccc(OCC(=O)O)cc2)cc(OC)c1C`: the IC50 in [1] is 100 nM; in series [2], 23 µM; in series [3] it was greater than 10 µM. This compound also showed an inhibition in vivo at 10 mg/kg in the series with Rattus norvegicus [4] of 44%. The compound further yielded a solubility in [5] of 84 µM (≈ 40.1 µg/mL). Further, the Papp in series [9] is 3.2 ×10⁻⁶ cm/s. Moreover, the half-life in series [6] amounted to 22 min; in [7], 24 min.

Take `O=C(O)c1ccccc1-c1ccc(CN(CCCc2ccccc2)C(=O)c2cccc(F)c2)cc1`: the IC50 in [1] turned out to be 5500 nM.

Turning to `COc1cc(OC)cc(C(=O)N(CCCc2ccccc2)Cc2ccc(-c3ccccc3C(=O)O)cc2)c1`, the IC50 in [1] is 260 nM.
